# Bioassay records as filed in PubChem.
# RGS4-Gao reg: modulates binding of RGS4 to human Galphao. binding response (% of control), % at 10 µM. 220,000 compounds, 0.33% hits. P09471. Multiplexed bead flow cytometry; actives lie on both sides; in the data active means binding response below about 49% or above about 150%; inactive means in between;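 further: fluorescent Galphao activated with aluminum fluoride binding bead-coupled RGS4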
# Target sequence (P09471 whole entry, looked up): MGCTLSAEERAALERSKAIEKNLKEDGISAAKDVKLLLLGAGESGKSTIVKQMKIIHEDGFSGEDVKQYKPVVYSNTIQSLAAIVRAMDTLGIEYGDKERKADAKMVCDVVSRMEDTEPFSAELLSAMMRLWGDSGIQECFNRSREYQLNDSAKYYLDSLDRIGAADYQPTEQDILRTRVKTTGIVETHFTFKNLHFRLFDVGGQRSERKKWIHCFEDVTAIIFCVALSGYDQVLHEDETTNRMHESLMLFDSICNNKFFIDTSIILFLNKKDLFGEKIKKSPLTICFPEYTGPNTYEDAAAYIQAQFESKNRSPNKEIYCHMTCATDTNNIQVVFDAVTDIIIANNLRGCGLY
# RGS8-Gao: human RGS8-Galphao interaction regulation; P09471; multiplexed bead flow cytometry, RGS8-Galphao binding; actives lie on both sides; response (percent of control binding), % at 10 µM; 220,000 compounds, 0.34% hits; AID 1423; in the data active means response below about 60% or above about 140%; inactive means in between;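 further: Galphao activated as the GDP aluminium fluoride complex binding bead-coupled RGS8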
# RGS16-Gao: regulators of human RGS16-Galphao interaction | binding response (% of control), % at 10 µM | bead-based flow cytometry RGS16-Galphao binding, fluorescence; actives lie on both sides | 220,000 compounds, 0.38% hits | O15492+P09471;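 further: Galphao activated by GDP with aluminum fluoride before binding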
# Target sequence (O15492 whole entry, looked up): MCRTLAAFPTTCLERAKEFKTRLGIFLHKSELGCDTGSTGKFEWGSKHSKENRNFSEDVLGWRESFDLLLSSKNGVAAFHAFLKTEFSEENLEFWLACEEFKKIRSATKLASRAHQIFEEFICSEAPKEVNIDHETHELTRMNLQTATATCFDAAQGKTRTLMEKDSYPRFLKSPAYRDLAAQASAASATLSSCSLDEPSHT
# Target sequence (P09471 whole entry, looked up): as the sequence (P09471 whole entry, looked up) above
# ABCG2 block: inhibitors of human ABCG2 transporter, ABCB1 counter-screen; Q9UNQ0; IgMXP3 cells, JC-1 efflux, flow cytometry; inhibition, % at 6.6 µM; 190,000 compounds, 0.1% hits; AID 1325;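 active means inhibition above 80%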;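 further: 0% = DMSO and 100% = nicardipine control wells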
#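 Read-out basis: Efflux inhibition in percent versus controls | Test system: ABCG2 IgMXP3 and barcoded ABCB1 CCRF-Adr cell mix | Quantity: 3 million cells/mL in well | Schedule: 10 min at 25 °C | Control set: Nicardipine as high control, DMSO as low control | Reagent: JC-1 as fluorescent efflux pump substrate | Signal: Flow cytometry of retained JC-1 fluorescence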
# ABCB1 block: human ABCB1 inhibition, ABCG2 as counter-screen. P08183. CCRF-Adr cells, JC-1 efflux, flow cytometry. 190,000 compounds, 0.067% hits. AID 1326. inhibition, % at 6.6 µM; in the data active means inhibition above about 40%;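 further: 0% = vehicle and 100% = reference inhibitor; higher value means more JC-1 retained so stronger ABCB1 efflux block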
# RGS7-Gao: human RGS7-Galphao interaction regulation | P09471 | Multiplexed bead flow cytometry, RGS7-Galphao binding; actives lie on both sides | binding response (% of control), % at 10 µM | 220,000 compounds, 0.35% hits; in the data active means binding response below about 49% or above about 150%; inconclusive means no clear call, values can overlap the other calls; inactive means in between;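 further: fluorescent Galphao held in activated GDP-AlF4 state binding bead-coupled RGS7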
# RGS-Gao: RGS4-Galphao interaction regulator (human); shares compounds with RGS16-Gao; multiplexed bead flow cytometry, RGS–Galpha-o binding; RGS4–Galpha-o binding response, % at 10 µM; 1,600 compounds, 99% hits; AID 1504;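 further: fluorescently labeled Galpha-o bound to GDP with aluminium fluoride binding biotinylated RGS beads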
# Biotin-avidin: counter-screen: compounds disrupting biotin binding to avidin beads. shares compounds with RGS16-Gao. streptavidin beads, fluorescein-biotin binding, flow cytometry. inhibition, % at 10 µM. 1,700 tested, under 10 active. AID 1783;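 active means inhibition above 50%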;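 further: median green fluorescence of gated singlet beads compared with DMSO control wells; 0% = DMSO wells and 100% = complete loss of bead fluorescence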
# RGS8-Gao single: confirmation of regulators of human RGS8-Galphao interaction. shares compounds with RGS16-Gao. bead-based flow cytometry RGS8-Galphao binding, fluorescence; actives lie on both sides. binding response (% of control), % at 10 µM. 1,700 compounds, 3% hits; in the data active means binding response below about 72% or above about 130%; inactive means in between;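 further: Galphao activated as GDP AlF4 complex before binding bead RGS8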
# RGS7-Gao confirm: RGS7-Galphao interaction regulation, single point confirmation | AID 1837 | bead-based flow cytometry RGS7-Galphao binding; actives lie on both sides | response (percent of control binding), % at 10 µM | 1,700 compounds, 7.8% hits | shares compounds with RGS16-Gao; in the data active means response below about 75% or above about 130%; inactive means in between;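 further: fluorescent Galphao activated with GDP and aluminum fluoride binding bead-coupled RGS7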
# RGS16-Gao conf: confirmation of regulators of human RGS16-Galphao interaction; response (% of control binding), % at 10 µM; bead-based flow cytometry, RGS16-Galphao binding; actives lie on both sides; shares compounds with RGS16-Gao; AID 1838; 1,700 compounds, 4% hits; in the data active means response below about 74% or above about 130%; inactive means in between;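 further: Galphao activated as the GDP aluminium fluoride complex binding bead-coupled RGS16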
# RGS4-Gao confirm: confirmation of regulators of human RGS4-Galphao interaction; shares compounds with RGS16-Gao; AID 1840; 1,700 compounds, 4% hits; binding response (% of control), % at 10 µM; RGS4-Galphao binding, multiplexed bead flow cytometry; actives lie on both sides; in the data active means binding response below about 74% or above about 130%; inactive means in between
# RGS19-Gao conf: confirmation of regulators of human RGS19-Galphao interaction; shares compounds with RGS16-Gao; bead-based flow cytometry RGS19-Galphao binding; actives lie on both sides; response (percent of control binding), % at 10 µM; 1,700 compounds, 5% hits; AID 1841; in the data active means response below about 50% or above about 160%; inactive means in between;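 further: 100% = no compound control and 0% = blank background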
# An asterisk follows results filed as active; u = inconclusive; x = no result shown; [ ] = dose if it differs, or a comment. The list is not random: actives were taken first. Their share in the collection is about 0.83%. Unless noted, how the calls were made is not given here.
SMILES,RGS4-Gao reg,RGS8-Gao,RGS16-Gao,ABCG2 block,ABCB1 block,RGS7-Gao,Biotin-avidin,RGS8-Gao single,RGS7-Gao confirm,RGS16-Gao conf,RGS4-Gao confirm,RGS19-Gao conf,others
CCOC(=O)Nc1ccc2c(c1)N(C(=O)N(CC)CC)c1ccccc1CC2,103,112,139,10,1,99,x,x,x,x,x,x,
CCOc1ccc(C(C)NC(=O)Cc2ccccc2)cc1OCC (stereo not given),100,100,97,-2,x,100,x,x,x,x,x,x,
Cc1cc(O)ccc1C1(c2ccc(O)cc2C)OC(=O)c2ccccc21,103,103,106,1,1,103,x,x,x,x,x,x,
COc1ccc(OCC(=O)N2CCN(c3nnc(-c4ccccc4)c4ccccc34)CC2)cc1,12*,22*,8.3*,3,1,15*,-1,111,120,115,115,99,
CCOC(=O)CS(=O)(=O)c1ccccc1,104,102,106,4,1,101,x,x,x,x,x,x,
COc1cccc(N2CN(C3CCCCC3)CNC2=S)c1,103,103,105,x,x,u,x,x,x,x,x,x,
CC(C)N(CC#CCC(O)(c1ccccc1)c1ccccc1)C(C)C,101,102,98,12,1,98,x,x,x,x,x,x,
COc1ccc(CCNC(=O)Cn2nnc(-c3ccc(N(C)C)cc3)n2)cc1OC,102,101,98,1,0,99,x,x,x,x,x,x,
NC(=O)c1c(NC(=O)c2ccccc2)sc2c1CCc1ccccc1-2,103,98,98,4,1,100,x,x,x,x,x,x,
Cc1cccc(-n2ncc3c(N4CCCC4)ncnc32)c1,100,100,103,7,0,100,x,x,x,x,x,x,
CC1(C)Cc2c(sc(NC(=O)/C=C/C(=O)O)c2C#N)CO1,102,102,103,x,x,u,x,x,x,x,x,x,
Cc1ccc(SCC(=O)N=C2NC(=O)CS2)cc1,96,99,98,0,0,101,x,x,x,x,x,x,
CCC(C)(C)NC(=O)C(c1cccn1C)N(Cc1ccc(OC)cc1)C(=O)Cn1nnc2ccccc21 (stereo not given),101,101,99,5,4,98,x,x,x,x,x,x,
O=C(Oc1ccc(C(=S)N2CCC(O)CC2)cc1)c1ccc(Cl)cc1,97,97,96,2,1,100,x,x,x,x,x,x,
Cc1nn(-c2ccccc2)c(C)c1/C=N/n1cnnc1,99,98,99,10,0,97,x,x,x,x,x,x,
CSCC[C@H](NC(=O)Nc1ccc(OC(F)(F)F)cc1)C(=O)O,61,55*,48,x,x,u,0,102,99,98,102,97,RGS-Gao=61*
COc1ccc2cc(CCNC(=O)C3CCCC3)c(=O)[nH]c2c1,111,147*[activator],228,3,0,109,0,105,101,107,104,110,RGS-Gao=111*
CCCCCCOc1ccc(N2C(=O)CC(N3CCN(CCN=CC4C(=O)CC(C)(C)CC4=O)CC3)C2=O)cc1 (stereo not given),121,97,103,1,1,158*[activator],-2,99,97,98,98,94,RGS-Gao=121*
CCOC(=O)C1=C(C)NC(C)=C(C(=O)OCCNC(=O)c2cccnc2)C1c1cccc([N+](=O)[O-])c1 (stereo not given),108,124,213*[activator],19,3,111,-2,85,70*,78,81,104,RGS-Gao=108*
CC(C)C(=O)N(Cc1ccc(F)cc1)Cc1nc2ccccc2c(=O)[nH]1,95,97,98,4,0,100,x,x,x,x,x,x,
CC1CCCC(NC(=O)COC(=O)Cc2cn3ccsc3n2)C1C (stereo not given),-58*,3.7*,-64*,1,0,-19*,-1,103,99,107,100,99,
CCOc1cc(/C=N/NC(=O)CNc2ccc(C)cc2)ccc1OC(=O)c1ccccc1,99,103,107,3,-1,98,x,x,x,x,x,x,
COc1ccc(S(=O)(=O)N2CCN(C(=O)COc3ccc4c(C)cc(=O)oc4c3)CC2)cc1,105,103,100,1,0,101,x,x,x,x,x,x,
CC(=O)Nc1ccc(C)c([N+](=O)[O-])c1,100,102,100,11,0,100,x,x,x,x,x,x,
C=CCn1c(SCc2ccc(F)cc2)nnc1-c1sc2nc(C)cc(C)c2c1N,98,100,96,x,x,u,x,x,x,x,x,x,
SMILES,RGS4-Gao reg,RGS8-Gao,RGS16-Gao,ABCG2 block,ABCB1 block,RGS7-Gao,Biotin-avidin,RGS8-Gao single,RGS7-Gao confirm,RGS16-Gao conf,RGS4-Gao confirm,RGS19-Gao conf,others
O=C(c1cccs1)N1CCc2ccccc21,154*[activator],126,136,1,0,153*[activator],0,92,86,89,89,90,
Cc1onc(-c2ccccc2Cl)c1C(=O)NCc1cccs1,101,103,103,5,2,102,x,x,x,x,x,x,
CCOC(=O)/C(C(=O)Nc1ccccc1Cl)=C1/NC(C)(C)Cc2ccccc21,x,x,x,3,0,x,5,95,73*,86,85,88,
N#Cc1cc(C(=O)c2ccccc2O)cn(-c2nccs2)c1=O,57,58*,22,0,0,66,1,106,104,105,102,115,RGS-Gao=57*
CC(=O)Nc1nc(C)c(CCCOc2ccc([N+](=O)[O-])cc2)c(=O)[nH]1,153*[activator],103,128,x,x,u,1,103,108,107,105,95,
Cc1ccc(C)c(N2CCN(C(=O)Nc3ccc4c(c3)N(C)C(=O)CS4)CC2)c1,102,102,104,3,1,99,x,x,x,x,x,x,
CCOc1cc(C(=O)N(C)c2ccccc2)cc(OCC)c1OCC,101,98,120,0,0,99,x,x,x,x,x,x,
CCOc1ccc(OCC)c(NC(=O)C2CCN(S(=O)(=O)c3cnc[nH]3)CC2)c1,100,98,102,1,0,100,x,x,x,x,x,x,
CCCCN(C)C(=O)Cn1cnc2sc(C)cc2c1=O,109,98,114,-2,0,155*[activator],x,x,x,x,x,x,RGS-Gao=109*
